Paper PMC4201300 (Biochemistry, 2014)
Square brackets hold non-standard residues; d marks the D form. Peptide text beside a SMILES is read from it. pT = C[C@@H](OP(=O)(O)O)[C@H](N)C(=O)O

Assays:
[1] = biological target: T1, Pellino1 FHA domain (amino acids 2–287) (Mus musculus, UniProt Q8C669); assay: Fluorescence polarization peptide binding assay, Pellino1 FHA domain; conditions: ratio of KD values
T1 sequence (Q8C669 2-287): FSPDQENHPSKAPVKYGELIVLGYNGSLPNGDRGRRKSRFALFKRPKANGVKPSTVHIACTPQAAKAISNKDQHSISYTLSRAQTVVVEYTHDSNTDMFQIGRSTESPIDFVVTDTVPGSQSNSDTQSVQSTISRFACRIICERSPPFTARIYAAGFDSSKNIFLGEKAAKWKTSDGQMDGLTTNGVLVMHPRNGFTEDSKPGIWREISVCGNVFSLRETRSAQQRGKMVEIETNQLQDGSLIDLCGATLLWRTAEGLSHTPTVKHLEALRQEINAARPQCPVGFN
In short: (§1)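 His6-tagged FHA domains were expressed in E. coli BL21(DE3) pLys. The tag was removed with TEV during dialysis (4 °C for Pellino1, 22 °C for Pellino3a/3b), then cation exchange (pH 6 Pellino1/3b, pH 5.5 Pellino3a) and gel filtration. 50 nM N-terminally fluorescein-labelled phosphopeptide was titrated with 0–190 μM domain in PBS pH 7.4 at 25 °C. Baseline-corrected polarization was fit to a simple isotherm; mean KD from ≥3 experiments, expressed relative to pT141+3Y KD.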

[2] = biological target: T2, Pellino2 FHA domain (amino acids 15–275 of Pellino2) (Homo sapiens, UniProt Q9HAT8); assay: Fluorescence polarization peptide binding assay, Pellino2 FHA domain; conditions: for fold change in KD relative to pT141+3Y (preference for the pTxxY motif): binding weaker than for pT141+3Y, Figure 4A
T2 sequence (Q9HAT8 15-275): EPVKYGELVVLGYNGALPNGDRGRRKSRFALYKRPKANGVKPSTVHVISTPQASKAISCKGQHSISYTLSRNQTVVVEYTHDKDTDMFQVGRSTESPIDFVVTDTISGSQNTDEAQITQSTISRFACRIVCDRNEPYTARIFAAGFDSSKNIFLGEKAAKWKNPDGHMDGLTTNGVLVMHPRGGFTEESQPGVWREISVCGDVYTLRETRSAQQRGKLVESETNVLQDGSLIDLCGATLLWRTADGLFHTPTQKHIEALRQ

[3] = biological target: T3, Pellino3b FHA domain (amino acids 2–304) (Homo sapiens, UniProt Q8N2H9); assay: Fluorescence polarization peptide binding assay, Pellino3b FHA domain; conditions: ratio of KD values
T3 sequence (Q8N2H9 2-304 isoform Q8N2H9-2): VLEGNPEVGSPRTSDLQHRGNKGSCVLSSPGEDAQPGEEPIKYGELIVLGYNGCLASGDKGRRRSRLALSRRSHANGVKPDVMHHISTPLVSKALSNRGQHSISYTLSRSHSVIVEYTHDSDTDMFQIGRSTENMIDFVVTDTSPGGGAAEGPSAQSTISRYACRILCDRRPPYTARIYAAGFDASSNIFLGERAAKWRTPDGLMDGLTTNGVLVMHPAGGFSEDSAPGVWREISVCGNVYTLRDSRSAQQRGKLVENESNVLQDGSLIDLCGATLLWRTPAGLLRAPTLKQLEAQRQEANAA
In short: as §1

[4] = biological target: T4, Pellino3a FHA domain (amino acids 40–305) (Homo sapiens, UniProt Q8N2H9); assay: Fluorescence polarization peptide binding assay, Pellino3a FHA domain; conditions: ratio of KD values
T4 sequence (Q8N2H9 40-305): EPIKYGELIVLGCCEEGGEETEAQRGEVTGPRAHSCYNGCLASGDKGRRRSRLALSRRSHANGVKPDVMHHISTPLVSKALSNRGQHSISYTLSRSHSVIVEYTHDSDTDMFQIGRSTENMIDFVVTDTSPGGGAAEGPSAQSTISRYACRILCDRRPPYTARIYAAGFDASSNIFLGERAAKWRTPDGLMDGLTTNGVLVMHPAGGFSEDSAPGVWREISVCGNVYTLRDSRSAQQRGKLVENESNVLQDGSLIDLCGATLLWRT
In short: as §1

Pellino2 = Pellino2 (UniProt Q9HAT8); assay: GST pull-down from lysate, Xpress and pT blots; conditions: reference: wild-type IRAK1-197; sites T141
[5] = biological target: Pellino2 FHA domain, 15-275 (UniProt Q9HAT8); assay: fluorescence polarization titration; conditions: reference: pT141+3S peptide (native S144); sites S144
[6] = biological target: IRAK1pT141 peptide (amino acids 137–145 of IRAK1 with phosphothreonine at 141) (human) (UniProt P51617); assay: fluorescence polarisation
[7] = biological target: T5, Pellino2 FHA domain (amino acids 15–275 of Pellino2) (human, UniProt Q9HAT8 15-275); assay: fluorescence polarisation
T5 sequence (looked up): T2 sequence (Q9HAT8 15-275)

[8] = biological target: T6, Pellino3b FHA domain (amino acids 2–304) (human, UniProt Q8N2H9-2 2-304); assay: fluorescence polarisation
T6 sequence (looked up): T3 sequence (Q8N2H9 2-304 isoform Q8N2H9-2)

[9] = biological target: T7, Pellino1 FHA domain (amino acids 2–287, mouse) (mouse, UniProt Q8C669 2-287); assay: fluorescence polarisation
T7 sequence (looked up): T1 sequence (Q8C669 2-287)

[10] = biological target: scrambled version of the pT141 peptide; assay: fluorescence polarisation

Pellino2 FHA domain, 15-275, sequence (Q9HAT8 whole entry, looked up, the tested form may be a part): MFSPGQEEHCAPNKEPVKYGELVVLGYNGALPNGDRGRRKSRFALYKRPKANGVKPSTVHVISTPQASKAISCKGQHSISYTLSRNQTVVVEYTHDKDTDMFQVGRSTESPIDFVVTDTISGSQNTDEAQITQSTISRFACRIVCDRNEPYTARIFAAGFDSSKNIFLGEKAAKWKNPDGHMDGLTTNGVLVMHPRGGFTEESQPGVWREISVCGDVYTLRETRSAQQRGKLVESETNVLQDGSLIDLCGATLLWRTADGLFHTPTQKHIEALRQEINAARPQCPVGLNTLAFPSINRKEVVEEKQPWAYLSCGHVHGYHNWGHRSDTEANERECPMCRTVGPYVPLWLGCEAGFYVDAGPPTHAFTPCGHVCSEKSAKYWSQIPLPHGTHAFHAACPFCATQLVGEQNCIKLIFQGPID
IRAK1pT141 peptide (amino acids 137–145 of IRAK1 with phosphothreonine at 141) (human), sequence (P51617 whole entry, looked up, the tested form may be a part): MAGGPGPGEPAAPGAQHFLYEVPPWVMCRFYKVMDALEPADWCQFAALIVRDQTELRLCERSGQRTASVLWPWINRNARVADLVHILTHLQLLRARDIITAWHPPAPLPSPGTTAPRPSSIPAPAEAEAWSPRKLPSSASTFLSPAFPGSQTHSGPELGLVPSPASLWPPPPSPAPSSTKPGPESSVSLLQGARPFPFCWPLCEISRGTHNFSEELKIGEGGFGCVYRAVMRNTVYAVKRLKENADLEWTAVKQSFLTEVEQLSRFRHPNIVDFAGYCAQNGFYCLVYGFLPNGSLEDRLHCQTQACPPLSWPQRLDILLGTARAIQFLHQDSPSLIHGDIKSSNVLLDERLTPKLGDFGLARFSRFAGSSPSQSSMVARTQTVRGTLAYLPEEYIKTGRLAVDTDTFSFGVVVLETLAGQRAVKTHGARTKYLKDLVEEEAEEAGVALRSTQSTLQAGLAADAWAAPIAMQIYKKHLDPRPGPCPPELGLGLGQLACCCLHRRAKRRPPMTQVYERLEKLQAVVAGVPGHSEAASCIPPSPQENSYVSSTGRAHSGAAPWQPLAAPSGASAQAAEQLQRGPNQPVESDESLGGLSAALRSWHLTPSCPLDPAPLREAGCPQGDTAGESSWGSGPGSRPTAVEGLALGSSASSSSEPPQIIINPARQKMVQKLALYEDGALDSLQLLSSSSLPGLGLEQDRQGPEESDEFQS

For `CC(C)C[C@H](NC(=O)[C@H](Cc1ccccc1)NC(=O)[C@@H](NC(=O)[C@H](CO)NC(=O)[C@H](CO)NC(=O)[C@H](C)NC(=O)[C@H](CO)NC(=O)[C@@H](N)Cc1ccc(O)cc1)[C@@H](C)OP(=O)(O)O)C(=O)N[C@@H](CC(=O)O)C(=O)N1CCC[C@H]1C(N)=O` [IRAK1pT141+3D] (H-YSASS[pT]FLDP-NH2; N-terminus assumed), the “times weaker binding than for the pT141+3Y peptide” value (from here on “times weaker binding than”) [1] was “at least 13 times”, the “fold change in KD relative to pT141+3Y (preference for the pTxxY motif)” value [2] was 23 fold and the “times weaker binding than” value [3] was “at least 13 times”. The “times weaker binding than” value [4] was “at least 13 times”.

For `CC[C@H](C)[C@H](NC(=O)[C@H](CC(C)C)NC(=O)[C@H](Cc1ccccc1)NC(=O)[C@@H](NC(=O)[C@H](CO)NC(=O)[C@H](CO)NC(=O)[C@H](C)NC(=O)[C@H](CO)NC(=O)[C@@H](N)Cc1ccc(O)cc1)[C@@H](C)OP(=O)(O)O)C(=O)N1CCC[C@H]1C(N)=O` [IRAK1pT141+3I] (H-YSASS[pT]FLIP-NH2; N-terminus assumed), the “fold change in KD relative to pT141+3Y (preference for the pTxxY motif)” value [2] was 12 fold.

For `CC(C)C[C@H](NC(=O)[C@H](Cc1ccccc1)NC(=O)[C@@H](NC(=O)[C@H](CO)NC(=O)[C@H](CO)NC(=O)[C@H](C)NC(=O)[C@H](CO)NC(=O)[C@@H](N)Cc1ccc(O)cc1)[C@@H](C)OP(=O)(O)O)C(=O)N[C@@H](Cc1ccc(O)cc1)C(=O)N1CCC[C@H]1C(N)=O` [IRAK1pT141+3Y] (H-YSASS[pT]FLYP-NH2; N-terminus assumed), the “KD fold stronger than that for pT141+3S” value ([2]; ratio of KD values) was 4.6 fold.

In the case of IRAK1 1-197 (from UniProt P51617) T141A, the “binding against the reference” value (Pellino2) is reported as “weaker”.

“IRAK1 137-145 (from UniProt P51617) pT141+3D peptide” was tested, and the fold change (fold weaker KD) [5] was 5.

In the case of “Pellino2 FHA domain (amino acids 15–275 of Pellino2) (from UniProt Q9HAT8 15-275) (domain or fragment)”, the Kd [6] is reported as 820 nM.

fluorescein-YSSAS[pT]FLYP-NH2 (also: fluorescein: FITC or 5,6-FAM) [pT141+3Y peptide (IRAK1pT141 with tyrosine at position +3)] was tested, and the Kd [7] was 180 nM, the binding result [8] was “binds” and the Kd [9] was 770 nM.

B1: Pellino2 FHA domain (amino acids 15–275 of Pellino2) (domain or fragment)
chain: T2 sequence (Q9HAT8 15-275)
B1 showed a fold weaker affinity than for pT141 [10] greater than 100 fold.

fluorescein-YSSAS[pT]FLIP-NH2 (also: fluorescein: FITC or 5,6-FAM) [pT141+3I peptide (IRAK1pT141 with isoleucine at position +3)] was tested, and the binding result [8] was “binds” and the Kd [9] was 1800 nM.
